Reference: ChEMBL document CHEMBL4118269 (J Med Chem, 2018)
pKd: −log10 of the molar value.

How the values were obtained:
[1] = target: Lanosterol 14-alpha demethylase (Candida albicans (strain SC5314 / ATCC MYA-2876) (Yeast), UniProt P10613); assay: Inhibition of Candida albicans CYP51 assessed as reduction in [3-3H]lanosterol 14alpha-demethylation at 0.75 uM preincubated for 60 secs followed by NADPH addition measured after 60 mins by RP-HPLC analysis relative to control; settings: 1 h
Outline: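 C. albicans CYP51 expressed in E. coli and purified, 0.5 μM, with 1.0 μM rat NADPH-P450 reductase, dilauroylphosphatidylcholine and isocitrate dehydrogenase/isocitrate regeneration in 50 mM potassium phosphate pH 7.2, 10% glycerol, 0.1% Triton X-100. Substrate 25 μM final; inhibitor:enzyme:substrate 1.5:1:50. 37 °C, started with 100 μM NADPH. Sterols extracted with EtOAc, radio-HPLC. Triplicate, mean ± SD.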

[2] = target: Lanosterol 14-alpha demethylase (Aspergillus) (UniProt B8NUK6+Q9P8R0+G4WW85); assay: Inhibition of Aspergillus fumigatus CYP51 assessed as reduction in [3-3H]eburicol 14alpha-demethylation at 0.75 uM preincubated for 60 secs followed by NADPH addition measured after 60 mins by RP-HPLC analysis relative to control
Outline: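 E. coli-expressed, purified CYP51 (0.5 μM) with rat NADPH-P450 reductase (1.0 μM), 100 μM dilauroylphosphatidylcholine, isocitrate dehydrogenase/isocitrate NADPH regeneration, in 50 mM K phosphate pH 7.2 with 10% glycerol and 0.1% Triton X-100. [3-3H]eburicol 25 μM final, inhibitor 0.75 μM final (1.5:1:50 inhibitor:enzyme:substrate), 37 °C. Started with 100 μM NADPH, 60 min, EtOAc extraction, radio-HPLC. Percent inhibition, triplicate, mean ± SD.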

[3] = Lipophilicity, log P of the compound; type: physicochemical; settings: octanol/water
in vitro [4] = settings: CD-1, mouse, liver microsomes
[5] = Half life in human liver microsomes at 1 uM preincubated for 5 mins followed by NADPH addition measured up to 45 mins by LC-MS/MS analysis; type: ADME, microsome; settings: 0.75 h
Outline: (§1)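 Pooled liver microsomes (0.5 mg/mL; male CD-1 mouse, male Sprague Dawley rat, or mixed-gender human) with 1 μM compound in 100 mM potassium phosphate pH 7.4, 3 mM MgCl2, 37 °C with shaking. 5 min preincubation, then 1 mM NADPH. Aliquots at 0, 3, 7, 15, 25, 45 min quenched in cold CH3CN with carbamazepine internal standard, then LC/MS/MS. Triplicate; T1/2 = ln2/k from the slope of ln % remaining versus time.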

in vitro [6] = settings: human, liver microsomes
[7] = Half life in CD-1 mouse liver microsomes at 1 uM preincubated for 5 mins followed by NADPH addition measured up to 45 mins by LC-MS/MS analysis; type: ADME, microsome; settings: 0.75 h; outline: as §1
in vitro [8] = settings: CD-1, mouse, liver microsomes; remark: listed apart in the source
in vitro [9] = settings: Sprague-Dawley, rat, liver microsomes
in vitro [10] = settings: Sprague-Dawley, rat, liver microsomes; remark: listed apart in the source
in vitro [11] = settings: human, liver microsomes; remark: listed apart in the source
[12] = Half life in Sprague-Dawley rat liver microsomes at 1 uM preincubated for 5 mins followed by NADPH addition measured up to 45 mins by LC-MS/MS analysis; type: ADME, microsome; settings: 0.75 h; outline: as §1
[13] = target: T1, Lanosterol 14-alpha demethylase (Aspergillus, UniProt B8NUK6+G4WW85+Q9P8R0); assay: Binding affinity to Aspergillus fumigatus CYP51 by spectral titration method; settings: read-out: Kd(app)
T1 sequence (B8NUK6 whole entry): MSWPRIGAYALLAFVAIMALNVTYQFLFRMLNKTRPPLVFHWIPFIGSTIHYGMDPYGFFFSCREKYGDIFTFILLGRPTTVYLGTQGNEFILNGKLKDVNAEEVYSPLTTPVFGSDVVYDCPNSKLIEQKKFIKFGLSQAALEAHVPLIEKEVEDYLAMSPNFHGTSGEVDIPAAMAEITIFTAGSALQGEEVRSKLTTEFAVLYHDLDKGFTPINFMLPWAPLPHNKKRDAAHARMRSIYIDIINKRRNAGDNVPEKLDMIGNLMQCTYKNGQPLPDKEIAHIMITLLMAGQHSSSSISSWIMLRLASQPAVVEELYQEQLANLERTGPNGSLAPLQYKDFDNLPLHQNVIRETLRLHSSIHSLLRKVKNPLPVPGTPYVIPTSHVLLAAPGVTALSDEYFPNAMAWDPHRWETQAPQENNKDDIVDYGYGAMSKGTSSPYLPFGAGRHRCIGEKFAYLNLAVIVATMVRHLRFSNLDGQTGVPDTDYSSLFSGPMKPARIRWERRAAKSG
T1 sequence (Q9P8R0 whole entry): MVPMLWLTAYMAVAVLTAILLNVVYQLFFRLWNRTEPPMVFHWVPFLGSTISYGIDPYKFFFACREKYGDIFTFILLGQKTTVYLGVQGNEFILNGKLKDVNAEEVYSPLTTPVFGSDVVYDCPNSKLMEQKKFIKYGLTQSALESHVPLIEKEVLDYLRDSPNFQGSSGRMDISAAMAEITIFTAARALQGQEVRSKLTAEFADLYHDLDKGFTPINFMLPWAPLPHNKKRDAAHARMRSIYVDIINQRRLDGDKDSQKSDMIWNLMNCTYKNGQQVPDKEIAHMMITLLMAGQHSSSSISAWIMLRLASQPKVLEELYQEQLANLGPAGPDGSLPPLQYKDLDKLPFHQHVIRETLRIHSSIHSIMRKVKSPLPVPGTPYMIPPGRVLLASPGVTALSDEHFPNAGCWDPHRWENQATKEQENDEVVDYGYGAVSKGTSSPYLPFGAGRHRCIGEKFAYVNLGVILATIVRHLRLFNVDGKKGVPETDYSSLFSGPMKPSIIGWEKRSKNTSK
T1 sequence (G4WW85 whole entry): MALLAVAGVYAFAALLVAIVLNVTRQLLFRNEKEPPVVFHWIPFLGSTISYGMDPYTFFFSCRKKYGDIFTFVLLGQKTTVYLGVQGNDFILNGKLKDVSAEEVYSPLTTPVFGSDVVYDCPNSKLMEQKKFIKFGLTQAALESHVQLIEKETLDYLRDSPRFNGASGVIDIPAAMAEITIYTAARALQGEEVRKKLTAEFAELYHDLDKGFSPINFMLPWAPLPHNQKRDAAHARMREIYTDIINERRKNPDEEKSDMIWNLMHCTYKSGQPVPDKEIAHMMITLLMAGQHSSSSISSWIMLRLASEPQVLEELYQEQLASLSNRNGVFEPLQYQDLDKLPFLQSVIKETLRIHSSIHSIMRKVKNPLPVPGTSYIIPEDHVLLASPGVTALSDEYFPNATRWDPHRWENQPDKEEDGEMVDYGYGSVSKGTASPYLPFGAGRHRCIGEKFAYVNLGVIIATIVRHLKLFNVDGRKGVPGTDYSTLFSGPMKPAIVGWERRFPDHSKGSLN
Outline: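 Purified CYP51 at 0.5 μM in 5 cm path cuvettes, titrated from 0.2 mM DMSO stocks over 0.1–0.8 μM ligand. Type II red shift of the Soret band (417 to 424 nm) followed as ΔA (Amax−Amin) in difference spectra. Kd obtained by fitting to the quadratic tight-binding equation using total ligand and enzyme concentrations.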

Chain of Lanosterol 14-alpha demethylase (Candida albicans (strain SC5314 / ATCC MYA-2876) (Yeast), UniProt P10613) (P10613 whole entry): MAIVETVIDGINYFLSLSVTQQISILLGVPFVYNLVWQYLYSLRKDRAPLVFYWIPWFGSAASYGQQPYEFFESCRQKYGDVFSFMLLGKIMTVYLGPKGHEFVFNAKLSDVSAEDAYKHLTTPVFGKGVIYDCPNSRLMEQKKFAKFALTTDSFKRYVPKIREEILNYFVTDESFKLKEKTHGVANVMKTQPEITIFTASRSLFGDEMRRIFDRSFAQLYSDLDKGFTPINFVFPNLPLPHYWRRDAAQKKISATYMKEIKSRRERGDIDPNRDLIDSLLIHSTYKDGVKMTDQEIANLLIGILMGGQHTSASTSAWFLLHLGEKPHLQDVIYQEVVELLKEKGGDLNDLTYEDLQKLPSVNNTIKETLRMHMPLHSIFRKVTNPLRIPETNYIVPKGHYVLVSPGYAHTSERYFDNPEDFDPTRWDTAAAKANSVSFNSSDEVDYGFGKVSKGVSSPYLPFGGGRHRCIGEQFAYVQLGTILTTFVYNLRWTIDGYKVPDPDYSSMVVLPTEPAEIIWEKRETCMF

Compound | inhibition at 0.75 µM [1] [%] | inhibition [2] [%] | logP [3] | CLhep predicted at 0.75 h, 1 µM (in vitro [4]) [mL/min/kg] | t1/2 [5] [h] | CLint scaled at 0.75 h, 1 µM (in vitro [6]) [mL/min/kg] | t1/2 [7] [h] | CLint scaled at 0.75 h, 1 µM (in vitro [8]) [mL/min/kg] | CLhep predicted at 0.75 h, 1 µM (in vitro [9]) [mL/min/kg] | CLint scaled at 0.75 h, 1 µM (in vitro [10]) [mL/min/kg] | CLhep predicted at 0.75 h, 1 µM (in vitro [11]) [mL/min/kg] | t1/2 [12] [h] | pKd [13]
O=C(N[C@@H](Cn1ccnc1)c1ccc(Cl)cc1Cl)c1ccc(-c2nnc(-c3ccc(N4CCOCC4)cc3)o2)cc1 | 29 | 3 | 4.45 | – | – | – | – | – | – | – | – | – | –
CS(=O)(=O)c1ccc(-c2nnc(-c3ccc(C(=O)N[C@@H](Cn4ccnc4)c4ccc(Cl)cc4Cl)cc3)o2)cc1Cl | 53 | 32 | 3.83 | 34.5 | 2.23 | 9.31 | 1.62 | 56 | 42 | 104 | 6.45 | 0.45 | –
O=C(N[C@@H](Cn1ccnc1)c1ccc(Cl)cc1Cl)c1ccc(-c2nnc(-c3cccc(N4CCOCC4)c3)o2)cc1 | 58 | 15 | 4.45 | – | – | – | – | – | – | – | – | – | –
O=C(N[C@@H](Cn1ccnc1)c1ccc(Cl)cc1Cl)c1ccc(-c2nnc(-c3cccc(Br)c3)o2)cc1 | 84 | 41 | 5.4 | 55 | 2.2 | 9.47 | 0.717 | 126 | 19 | 27 | 6.53 | 1.77 | –
O=C(N[C@@H](Cn1ccnc1)c1ccc(Cl)cc1Cl)c1ccc(-c2nnc(-c3cc(F)cc(OCC(F)(F)F)c3)o2)cc1 | 65 | 51 | 5.58 | 43.6 | 1.85 | 11.3 | 1.08 | 84.7 | 29 | 50.4 | 7.33 | 0.933 | –
O=C(N[C@@H](Cn1ccnc1)c1ccc(Cl)cc1Cl)c1ccc(-c2nnc(-c3ccc(-c4ccccn4)cc3F)o2)cc1 | 61 | 26 | 5.49 | 26 | 1.38 | 15 | 2.48 | 36.5 | 29.7 | 51.6 | 8.75 | 0.9 | –
O=C(N[C@@H](Cn1ccnc1)c1ccc(Cl)cc1Cl)c1ccc(-c2nnc(-c3ccc(-c4ccccn4)cc3)o2)cc1 | 66 | 23 | 5.33 | 46 | 1.92 | 10.8 | 0.95 | 95 | 40 | 94 | 7.15 | 0.5 | –
O=C(N[C@@H](Cn1ccnc1)c1ccc(Cl)cc1Cl)c1ccc(-c2nnc(-c3cccc(-c4ccccn4)c3)o2)cc1 | 77 | 34 | 5.33 | 56 | 1.58 | 13.1 | 0.6 | 152 | 35 | 68 | 8.06 | 0.683 | –
O=C(N[C@@H](Cn1ccnc1)c1ccc(Cl)cc1Cl)c1ccc(-c2nnc(-c3cc(-c4ccccn4)ccc3F)o2)cc1 | 83 | 24 | 5.49 | 65 | 2.05 | 10.2 | 0.383 | 238 | 29 | 49.4 | 6.85 | 0.95 | –
O=C(N[C@@H](Cn1ccnc1)c1ccc(Cl)cc1Cl)c1ccc(-c2nnc(-c3cc(F)cc(-c4ccccn4)c3)o2)cc1 | 87 | 80 | 5.49 | 34 | 0.217 | 96.6 | 1.65 | 55 | 24 | 36 | 17.3 | 1.3 | 7.21
O=C(N[C@@H](Cn1ccnc1)c1ccc(Cl)cc1Cl)c1ccc(-c2nnc(-c3ccc(Cl)c(Cl)c3)o2)cc1 | 92 | 55 | 5.68 | 49 | 1.83 | 11.4 | 0.85 | 107 | 35 | 70 | 7.39 | 0.667 | –
